Test results reported in paper PMC4001804 (Journal of pharmaceutical sciences, 2014).
Read-outs that look alike come from different tables or passages of the source.

Tests used:
[1] = design: species or system female Sprague-Dawley rats; details: female, Sprague-Dawley, rat, in vivo
[2] = 10 μg/kg (2.4 nmoles/kg) iv bolus dose; ref 10 (Jones et al.); cited from earlier work
[3] = Single-dose subcutaneous serum pharmacokinetics, analysis of individual animals; type: in vivo, female Sprague-Dawley rats
Procedure, shortened: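 Three-month-old female rats (200–240 g), acclimated two weeks, n = 4, got one subcutaneous dose. Tail-vein blood was drawn at 0, 2, 5, 10, 20, 30, 60, 180 and 360 min, clotted at ambient temperature, spun 14,000 rpm 10 min refrigerated, and serum stored at −80°C. Immunoreactive hPTH(1-34) was measured by ELISA. Parameters came from individual animals; half-life was reported as geometric mean.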

- clearance [1]: 83 mL/min/kg
- bioavailability ([1]; sc): 47%
- half-life ([3]; female, Sprague-Dawley, rat, serum, sc, 19.4 nmoles/kg): 59 min
- Time by which serum concentrations returned to background levels ([3]; single sc dose 19.4 nmoles/kg): ≤ 6 h
Structure (SMILES): CC[C@H](C)[C@H](NC(=O)[C@H](CCC(=O)O)NC(=O)[C@H](CO)NC(=O)[C@@H](NC(=O)[C@@H](N)CO)C(C)C)C(=O)N[C@@H](CCC(N)=O)C(=O)N[C@@H](CC(C)C)C(=O)N[C@@H](CCSC)C(=O)N[C@@H](Cc1cnc[nH]1)C(=O)N[C@@H](CC(N)=O)C(=O)N[C@@H](CC(C)C)C(=O)NCC(=O)N[C@@H](CCCCN)C(=O)N[C@@H](Cc1cnc[nH]1)C(=O)N[C@@H](CC(C)C)C(=O)N[C@@H](CC(N)=O)C(=O)N[C@@H](CO)C(=O)N[C@@H](CCSC)C(=O)N[C@@H](CCC(=O)O)C(=O)N[C@@H](CCCN=C(N)N)C(=O)N[C@H](C(=O)N[C@@H](CCC(=O)O)C(=O)N[C@@H](Cc1c[nH]c2ccccc12)C(=O)N[C@@H](CC(C)C)C(=O)N[C@@H](CCCN=C(N)N)C(=O)N[C@@H](CCCCN)C(=O)N[C@@H](CCCCN)C(=O)N[C@@H](CC(C)C)C(=O)N[C@@H](CCC(N)=O)C(=O)N[C@@H](CC(=O)O)C(=O)N[C@H](C(=O)N[C@@H](Cc1cnc[nH]1)C(=O)N[C@@H](CC(N)=O)C(=O)N[C@@H](Cc1ccccc1)C(=O)O)C(C)C)C(C)C [PTH(1-34), teriparatide]
- clearance [2]: 98 mL/min/kg
